pIC50, pKi: −log10 of the molar value. Activity calls are given as the source filed them. No cut-off for these calls is given here.
How the values were obtained:
[1] = target: T1, Histone-lysine N-methyltransferase SMYD3 (Homo sapiens, UniProt Q9H7B4); assay: Inhibition of SMYD3 (unknown origin) using MAP3K2 peptide as substrate pretreated for 30 mins followed by substrate addition and measured after 30 mins by MTase Glo reagent based luminescence assay
T1 sequence (Q9H7B4 whole entry): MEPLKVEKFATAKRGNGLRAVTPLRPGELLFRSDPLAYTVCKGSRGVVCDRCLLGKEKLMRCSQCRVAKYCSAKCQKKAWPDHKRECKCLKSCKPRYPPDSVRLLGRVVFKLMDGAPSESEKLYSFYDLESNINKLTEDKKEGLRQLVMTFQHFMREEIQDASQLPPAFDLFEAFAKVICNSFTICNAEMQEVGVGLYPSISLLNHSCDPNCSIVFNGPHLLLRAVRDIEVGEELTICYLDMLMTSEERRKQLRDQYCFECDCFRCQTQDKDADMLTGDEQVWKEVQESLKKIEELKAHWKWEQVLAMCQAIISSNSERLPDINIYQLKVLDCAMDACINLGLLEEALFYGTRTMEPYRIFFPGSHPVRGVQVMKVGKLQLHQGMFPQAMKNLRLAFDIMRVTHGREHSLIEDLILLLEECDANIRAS
How it was run: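 SMYD3 IC50 values taken as mean of duplicate experiments.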

[2] = Apparent permeability across apical to basolateral side in human Caco2 cells by LC-MS/MS analysis; type: ADME, cell-based; details: Caco-2
[3] = Apparent permeability across basolateral to apical side in human Caco2 cells by LC-MS/MS analysis; type: ADME, cell-based; details: Caco-2
[4] = Metabolic stability in mouse liver microsomes assessed as half life preincubated for 5 mins followed by NADPH addition measured upto 60 mins by LC-MS/MS analysis; type: ADME, Microsome
[5] = target: T2, Histone-lysine N-methyltransferase SMYD3 (Homo sapiens) (UniProt Q9H7B4); assay: Inhibition of SMYD3 in human HepG2 cells assessed as decrease in MAP3K2 methylation at 20 uM incubated for 24 hrs by cIEF based immunoassay relative to control; type: cell-based
T2 sequence (whole entry): T1 sequence (Q9H7B4 whole entry)
How it was run: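 HepG2 cells exposed to 20 μM for 24 h, DMSO control. MAP3K2-me2/me3 quantified by capillary isoelectric focusing in a nanofluidic proteomic immunoassay. Levels expressed relative to DMSO-treated cells.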

[6] = target: T2, Histone-lysine N-methyltransferase SMYD3 (Homo sapiens); assay: Inhibition of SMYD3 in human HepG2 cells assessed as inhibition of cell proliferation incubated for 3 days by CellTiter-Glo luminescent assay; type: cell-based
[7] = Apparent intrinsic clearance in human liver microsomes measured upto 60 mins by LC-MS/MS analysis; type: ADME, Microsome; details: 1 h
[8] = Apparent intrinsic clearance in mouse liver microsomes measured upto 60 mins by LC-MS/MS analysis; type: ADME, Microsome; details: 1 h
[9] = target: T2, Histone-lysine N-methyltransferase SMYD3 (Homo sapiens); assay: Inhibition of SMYD3 in human HepG2 cells assessed as inhibition of anchorage-independent colony formation in 3D culture cells incubated for 1 to 2 weeks by thiazolyl blue tetrazolium bromide based; type: cell-based
[10] = Metabolic stability in human liver microsomes assessed as half life preincubated for 5 mins followed by NADPH addition measured upto 60 mins by LC-MS/MS analysis; type: ADME, Microsome
[11] = GSH reactivity in pH 7.4 phosphate buffer assessed as pseudo first -order rate constant at 0.25 mM in presence of glutathione by HPLC-MS analysis; type: physicochemical; details: pH 7.4, 250 µM
[12] = target: T2, Histone-lysine N-methyltransferase SMYD3 (Homo sapiens); assay: Irreversible inhibition of SMYD3 (unknown origin) using MAP3K2 peptide as substrate assessed as kinact/Ki ratio pretreated for 5 mins followed by substrate addition and measured after 60 mins by MTase Glo reagent based luminescence assay
[13] = target: T1, Histone-lysine N-methyltransferase SMYD3; assay: Irreversible inhibition of SMYD3 (unknown origin) using MAP3K2 peptide as substrate pretreated for 5 mins followed by substrate addition and measured after 60 mins by MTase Glo reagent based luminescence assay
[14] = target: T2, Histone-lysine N-methyltransferase SMYD3 (Homo sapiens); assay: Irreversible inhibition of SMYD3 (unknown origin) using MAP3K2 peptide as substrate assessed as Kinact pretreated for 5 mins followed by substrate addition and measured after 60 mins by MTase Glo reagent based luminescence assay
HepG2 = assay: Downregulation of SMYD3 in human HepG2 cells at 5 to 20 uM incubated for 24 hrs by Western blot analysis; type: functional
How it was run: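 SMYD3 protein in HepG2 cells probed by Western blot after exposure at 5 and 20 μM, with DMSO control for comparison.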

SMILES	pIC50 [1]	half-life [4]	CLH(app) [7]	CLH(app) [8]	half-life [10]	also measured
COC(=O)N1CCN(C(=O)c2ccc3c(Cl)c4c(nc3c2)CCCC4)CC1	3.91					
CCOC(=O)N1CCN(C(=O)c2ccc3cc4c(nc3c2)CCCC4)CC1	< 3.12					
CCOC(=O)N1CCN(C(=O)c2ccc3c(Cl)c4c(nc3c2)CCC4)CC1	4.52					
CCCOC(=O)N1CCN(C(=O)c2ccc3c(Cl)c4c(nc3c2)CC(CN)CC4)CC1 (stereo not drawn)						Papp A→B [2]: 4.43 ×10⁻⁶ cm/s; Papp B→A [3]: 16.2 ×10⁻⁶ cm/s
CCCOC(=O)N1CCN(C(=O)c2ccc3c(Cl)cc(-c4ccccc4)nc3c2)C[C@H]1C	6.77	16 min	43 uL/min/mL	58 uL/min/mL	21 min	inhibition [5]: 55%; GI50 [6]: 24.4 µM; GI50 [9]: 0.79 µM
CCCOC(=O)N1CCN(C(=O)c2ccc3c(Cl)c4c(nc3c2)CCCC4)CC1	6.43					
CCCOC(=O)N1CCN(C(=O)c2ccc3c(Cl)c4c(nc3c2)CCCC4)C(C)C1 (racemic)						K [11]: 0.8 ×10⁻³ /min
CCCOC(=O)N1CCN(C(=O)c2ccc3c(Cl)c4c(nc3c2)CCCC4)[C@@H](C)C1	6.85					
CCCOC(=O)N1CCN(C(=O)c2ccc3ccc(-c4ccccc4)nc3c2)C[C@H]1C	< 3.60					inhibition [5]: inactive; GI50 [6]: 60.8 µM; GI50 [9]: > 10 µM
CCCOC(=O)N1CCN(C(=O)c2ccc3c(Cl)cc(-c4ccc(C)cc4)nc3c2)CC1	6.43	41 min	26 uL/min/mL	22 uL/min/mL	36 min	
CCOC(=O)N1CCN(C(=O)c2ccc3c(Cl)c4c(nc3c2)CCCCC4)CC1	4.69					
CCCOC(=O)N1CCN(C(=O)c2ccc3c(Cl)c4c(nc3c2)CCCC4)[C@H](C)C1	6.60					
CCCOC(=O)N1CCN(C(=O)c2ccc3c(Cl)cc(-c4ccc(C5(N)CC5)cc4)nc3c2)C[C@H]1C	7.93	52 min	20 uL/min/mL	13 uL/min/mL	35 min	inhibition [5]: 66%; GI50 [6]: 17.7 µM; Ratio [12]: 2110 M⁻¹ s⁻¹; pKi [13]: 6.36; Kinact [14]: 0.055 min⁻¹; inhibition (INH) (HepG2): 50%; GI50 [9]: 1.04 µM
CCCOC(=O)N1CCN(C(=O)c2ccc3c(Cl)cc(-c4ccc(C(=O)NC)cc4)nc3c2)CC1		46 min	53 uL/min/mL	20 uL/min/mL	17 min	GI50 [6]: > 100 µM; Ratio [12]: 692 M⁻¹ s⁻¹; pKi [13]: 5.51; Kinact [14]: 0.127 min⁻¹
CCCOC(=O)N1CCN(C(=O)c2ccc3c(Cl)cc(-c4ccccc4)nc3c2)CC1	6.52	13 min	28 uL/min/mL	70 uL/min/mL	33 min	GI50 [6]: > 100 µM; Ratio [12]: 833 M⁻¹ s⁻¹; pKi [13]: 5.41; Kinact [14]: 0.193 min⁻¹
CCCOC(=O)N1CCN(C(=O)c2ccc3c(Cl)c4c(nc3c2)CC(CN)CC4)[C@@H](C)C1 (stereo partly drawn)	7.17					K [11]: 0.5 ×10⁻³ /min
CCCCOC(=O)N1CCN(C(=O)c2ccc3c(Cl)c4c(nc3c2)CCCC4)CC1	6.44					
CCCOC(=O)N1CCN(C(=O)c2ccc3c(Cl)ccnc3c2)CC1		1 min	23 uL/min/mL	750 uL/min/mL	40 min	
NCCCC(=O)N1CCN(C(=O)c2ccc3c(Cl)c4c(nc3c2)CCCC4)CC1	< 3.12					
NCCOC(=O)N1CCN(C(=O)c2ccc3c(Cl)c4c(nc3c2)CCCC4)CC1	3.88					
CCOC(=O)N1CCN(C(=O)c2ccc3c(Cl)c4c(nc3c2)CCCC4)CC1	5.32	4 min	107 uL/min/mL	245 uL/min/mL	9 min	GI50 [6]: > 100 µM
C=CC(=O)Nc1cccc(OC)c1						K [11]: 3.4 ×10⁻³ /min
CCOC(=O)N1CCN(C(=O)c2ccc3c(C)c4c(nc3c2)CCCC4)CC1	< 3.12					
CCCOC(=O)N1CCN(C(=O)c2ccc3c(Cl)cc(-c4ccc(OC)cc4)nc3c2)CC1		22 min	32 uL/min/mL	43 uL/min/mL	28 min	GI50 [6]: > 100 µM

Reference: ChEMBL document CHEMBL4304770, “Discovery of Irreversible Inhibitors Targeting Histone Methyltransferase, SMYD3” (ACS Med Chem Lett, 2019)
